# In ChEMBL document CHEMBL3244289, “Synthesis and antibacterial activity of 2'-substituted chelocardin analogues” (1979):
# Activity calls are given as the source filed them. The rule behind the calls is not given here.
# How the values were obtained:
# [1] = test system: Salmonella typhi; assay: Antibacterial activity against Salmonella typhi by two-fold agar dilution method; format: functional, Salmonella enterica subsp. enterica serovar Typhi; conditions: Salmonella enterica
# Method in brief: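 MIC in µg/mL by twofold serial agar dilution on brain-heart infusion agar.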
# [2] = test system: Pasteurella multocida; assay: Antibacterial activity against Pasteurella multocida 10544 by two-fold agar dilution method; format: functional
# Method in brief: (§1)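 MIC determined by twofold serial dilution in brain-heart infusion agar. Values are reported in µg/mL.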
# [3] = test system: Staphylococcus aureus; assay: Antibacterial activity against Staphylococcus aureus Smith by two-fold agar dilution method; format: functional; method in brief: as §1
# [4] = test system: Escherichia coli; assay: Antibacterial activity against Escherichia coli Juhl by two-fold agar dilution method; format: functional; method in brief: as §1
# [5] = test system: Enterococcus; assay: Antibacterial activity against Enterococcus 89 by two-fold agar dilution method; format: functional; method in brief: as §1
# [6] = test system: Proteus vulgaris; assay: Antibacterial activity against Proteus vulgaris by two-fold agar dilution method; format: functional; method in brief: as §1
# [7] = test system: Staphylococcus aureus; assay: Antibacterial activity against Staphylococcus aureus 45 by two-fold agar dilution method; format: functional; method in brief: as §1
# [8] = test system: Streptococcus pyogenes; assay: Antibacterial activity against Streptococcus pyogenes C-203 by two-fold agar dilution method; format: functional; method in brief: as §1
# [9] = test system: Pseudomonas aeruginosa; assay: Antibacterial activity against Pseudomonas aeruginosa by two-fold agar dilution method; format: functional, organism-based; method in brief: as §1
# [10] = test system: Klebsiella pneumoniae; assay: Antibacterial activity against Klebsiella pneumoniae 8045 by two-fold agar dilution method; format: functional; method in brief: as §1
# [11] = test system: Proteus mirabilis; assay: Antibacterial activity against Proteus mirabilis by two-fold agar dilution method; format: functional; method in brief: as §1
Compound,MIC [1],MIC [2],MIC [3],MIC [4],MIC [5],MIC [6],MIC [7],MIC [8],Activity [9],MIC [10],MIC [11]
C/C(=N\c1ccc(Br)cc1)C1=C(O)[C@H](N)[C@@H]2Cc3c(c(O)c4c(O)c(C)ccc4c3C)C(=O)[C@]2(O)C1=O.Cl,3.1 µg/mL,0.39 µg/mL,12.5 µg/mL,25 µg/mL,25 µg/mL,6.2 µg/mL,12.5 µg/mL,12.5 µg/mL,inactive,3.1 µg/mL,6.2 µg/mL
COc1ccc(/N=C(\C)C2=C(O)[C@H](N)[C@@H]3Cc4c(c(O)c5c(O)c(C)ccc5c4C)C(=O)[C@]3(O)C2=O)cc1.Cl,3.1 µg/mL,0.78 µg/mL,12.5 µg/mL,25 µg/mL,6.2 µg/mL,3.1 µg/mL,12.5 µg/mL,3.1 µg/mL,inactive,3.1 µg/mL,6.2 µg/mL
C/C(=N\N1CCOCC1)C1=C(O)[C@H](N)[C@@H]2Cc3c(c(O)c4c(O)c(C)ccc4c3C)C(=O)[C@]2(O)C1=O.Cl,3.1 µg/mL,0.78 µg/mL,12.5 µg/mL,25 µg/mL,12.5 µg/mL,6.2 µg/mL,12.5 µg/mL,12.5 µg/mL,inactive,6.2 µg/mL,12.5 µg/mL
C/C(=N\c1ccc(Cl)cc1)C1=C(O)[C@H](N)[C@@H]2Cc3c(c(O)c4c(O)c(C)ccc4c3C)C(=O)[C@]2(O)C1=O.Cl,3.1 µg/mL,0.39 µg/mL,6.2 µg/mL,25 µg/mL,25 µg/mL,1.56 µg/mL,6.2 µg/mL,6.2 µg/mL,inactive,3.1 µg/mL,3.1 µg/mL
C/C(=N\N1CCOC1=O)C1=C(O)[C@H](N)[C@@H]2Cc3c(c(O)c4c(O)c(C)ccc4c3C)C(=O)[C@]2(O)C1=O.Cl,25 µg/mL,1.6 µg/mL,25 µg/mL,25 µg/mL,25 µg/mL,6.2 µg/mL,25 µg/mL,25 µg/mL,inactive,25 µg/mL,12.5 µg/mL
C/C(=N\NC(=O)Nc1ccccc1Cl)C1=C(O)[C@H](N)[C@@H]2Cc3c(c(O)c4c(O)c(C)ccc4c3C)C(=O)[C@]2(O)C1=O.Cl,50 µg/mL,6.2 µg/mL,50 µg/mL,100 µg/mL,100 µg/mL,50 µg/mL,100 µg/mL,25 µg/mL,inactive,50 µg/mL,50 µg/mL
C/C(=N\NC(=O)CC#N)C1=C(O)[C@H](N)[C@@H]2Cc3c(c(O)c4c(O)c(C)ccc4c3C)C(=O)[C@]2(O)C1=O.Cl,12.5 µg/mL,1.56 µg/mL,50 µg/mL,50 µg/mL,50 µg/mL,12.5 µg/mL,50 µg/mL,50 µg/mL,inactive,12.5 µg/mL,12.5 µg/mL
CCCC(=O)N/N=C(\C)C1=C(O)[C@H](N)[C@@H]2Cc3c(c(O)c4c(O)c(C)ccc4c3C)C(=O)[C@]2(O)C1=O.Cl,12.5 µg/mL,1.56 µg/mL,50 µg/mL,50 µg/mL,50 µg/mL,12.5 µg/mL,50 µg/mL,25 µg/mL,inactive,12.5 µg/mL,12.5 µg/mL
C/C(=N\NC(=O)c1ccncc1)C1=C(O)[C@H](N)[C@@H]2Cc3c(c(O)c4c(O)c(C)ccc4c3C)C(=O)[C@]2(O)C1=O.Cl (stereo in doubt),12.5 µg/mL,6.2 µg/mL,50 µg/mL,50 µg/mL,50 µg/mL,12.5 µg/mL,50 µg/mL,12.5 µg/mL,inactive,12.5 µg/mL,12.5 µg/mL
C/C(=N\NCCN(C)C)C1=C(O)[C@H](N)[C@@H]2Cc3c(c(O)c4c(O)c(C)ccc4c3C)C(=O)[C@]2(O)C1=O.Cl,25 µg/mL,3.1 µg/mL,50 µg/mL,50 µg/mL,100 µg/mL,25 µg/mL,50 µg/mL,50 µg/mL,inactive,25 µg/mL,25 µg/mL
C/C(=N\NC(=O)c1cccnc1)C1=C(O)[C@H](N)[C@@H]2Cc3c(c(O)c4c(O)c(C)ccc4c3C)C(=O)[C@]2(O)C1=O.Cl,100 µg/mL,12.5 µg/mL,> 100 µg/mL,100 µg/mL,> 100 µg/mL,> 100 µg/mL,> 100 µg/mL,100 µg/mL,inactive,100 µg/mL,> 100 µg/mL
C/C(=N\NC(=O)c1ccc(N)cc1)C1=C(O)[C@H](N)[C@@H]2Cc3c(c(O)c4c(O)c(C)ccc4c3C)C(=O)[C@]2(O)C1=O.Cl (stereo in doubt),12.5 µg/mL,1.56 µg/mL,50 µg/mL,50 µg/mL,50 µg/mL,12.5 µg/mL,50 µg/mL,25 µg/mL,inactive,12.5 µg/mL,12.5 µg/mL
CNC(=O)N/N=C(\C)C1=C(O)[C@H](N)[C@@H]2Cc3c(c(O)c4c(O)c(C)ccc4c3C)C(=O)[C@]2(O)C1=O.Cl,25 µg/mL,3.1 µg/mL,25 µg/mL,50 µg/mL,50 µg/mL,25 µg/mL,50 µg/mL,25 µg/mL,inactive,12.5 µg/mL,50 µg/mL
C/C(=N\NC(=O)c1ccccc1O)C1=C(O)[C@H](N)[C@@H]2Cc3c(c(O)c4c(O)c(C)ccc4c3C)C(=O)[C@]2(O)C1=O.Cl,> 100 µg/mL,25 µg/mL,> 100 µg/mL,> 100 µg/mL,> 100 µg/mL,> 100 µg/mL,> 100 µg/mL,> 100 µg/mL,inactive,> 100 µg/mL,> 100 µg/mL
CCCNC(=O)N/N=C(\C)C1=C(O)[C@H](N)[C@@H]2Cc3c(c(O)c4c(O)c(C)ccc4c3C)C(=O)[C@]2(O)C1=O.Cl,6.2 µg/mL,0.78 µg/mL,25 µg/mL,25 µg/mL,50 µg/mL,6.2 µg/mL,25 µg/mL,12.5 µg/mL,inactive,6.2 µg/mL,6.2 µg/mL
COc1ccc(C(=O)N/N=C(\C)C2=C(O)[C@H](N)[C@@H]3Cc4c(c(O)c5c(O)c(C)ccc5c4C)C(=O)[C@]3(O)C2=O)cc1.Cl (stereo in doubt),25 µg/mL,3.1 µg/mL,100 µg/mL,100 µg/mL,> 100 µg/mL,25 µg/mL,100 µg/mL,50 µg/mL,inactive,50 µg/mL,25 µg/mL
C/C(=N\NC(=O)Cc1ccccc1)C1=C(O)[C@H](N)[C@@H]2Cc3c(c(O)c4c(O)c(C)ccc4c3C)C(=O)[C@]2(O)C1=O.Cl,12.5 µg/mL,6.2 µg/mL,25 µg/mL,50 µg/mL,50 µg/mL,12.5 µg/mL,25 µg/mL,12.5 µg/mL,inactive,6.2 µg/mL,12.5 µg/mL
C/C(=N\NC(N)=S)C1=C(O)[C@H](N)[C@@H]2Cc3c(c(O)c4c(O)c(C)ccc4c3C)C(=O)[C@]2(O)C1=O.Cl,25 µg/mL,3.1 µg/mL,50 µg/mL,100 µg/mL,100 µg/mL,50 µg/mL,50 µg/mL,25 µg/mL,inactive,25 µg/mL,50 µg/mL
C/C(=N\NC(=O)c1ccco1)C1=C(O)[C@H](N)[C@@H]2Cc3c(c(O)c4c(O)c(C)ccc4c3C)C(=O)[C@]2(O)C1=O.Cl (stereo in doubt),25 µg/mL,3.1 µg/mL,> 100 µg/mL,> 100 µg/mL,> 100 µg/mL,50 µg/mL,> 100 µg/mL,50 µg/mL,inactive,50 µg/mL,50 µg/mL
C/C(=N\c1ccccc1)C1=C(O)[C@H](N)[C@@H]2Cc3c(c(O)c4c(O)c(C)ccc4c3C)C(=O)[C@]2(O)C1=O.Cl,6.2 µg/mL,1.56 µg/mL,12.5 µg/mL,25 µg/mL,25 µg/mL,6.2 µg/mL,12.5 µg/mL,12.5 µg/mL,inactive,12.5 µg/mL,6.2 µg/mL
C=CCNC(=O)N/N=C(\C)C1=C(O)[C@H](N)[C@@H]2Cc3c(c(O)c4c(O)c(C)ccc4c3C)C(=O)[C@]2(O)C1=O.Cl,12.5 µg/mL,0.78 µg/mL,25 µg/mL,25 µg/mL,50 µg/mL,12.5 µg/mL,25 µg/mL,12.5 µg/mL,inactive,6.2 µg/mL,6.2 µg/mL
C/C(=N\c1ccc(CC(=O)O)cc1)C1=C(O)[C@H](N)[C@@H]2Cc3c(c(O)c4c(O)c(C)ccc4c3C)C(=O)[C@]2(O)C1=O.Cl,1.5 µg/mL,0.39 µg/mL,6.2 µg/mL,6.2 µg/mL,12.5 µg/mL,1.56 µg/mL,6.2 µg/mL,3.1 µg/mL,inactive,1.56 µg/mL,3.1 µg/mL
C/C(=N\c1ccc(O)cc1)C1=C(O)[C@H](N)[C@@H]2Cc3c(c(O)c4c(O)c(C)ccc4c3C)C(=O)[C@]2(O)C1=O.Cl,6.2 µg/mL,0.78 µg/mL,12.5 µg/mL,50 µg/mL,25 µg/mL,3.1 µg/mL,12.5 µg/mL,12.5 µg/mL,inactive,3.1 µg/mL,6.2 µg/mL
